Measured values as given in ChEMBL document CHEMBL3352372, “Design, synthesis and 3D-QSAR studies of new diphenylamine containing 1,2,4-triazoles as potential antitubercular agents” (Eur J Med Chem, 2014).
In brackets after ≈: the same amount, converted by molar mass.

Assays:
[1] = system: Mycobacterium tuberculosis; experiment: Antitubercular activity Mycobacterium tuberculosis H37Rv assessed as growth inhibition after 5 days by MABA method; type: functional; conditions: for MIC: Mycobacterium tuberculosis, H37Rv, 120 h
Outline: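 Log-phase H37Rv was diluted to a final OD550 of 0.05 in Middlebrook 7H9 broth, and compounds in DMSO were added in 96-well plates. After a further 24 h at 37 °C/5% CO2, fluorescence was read (ex 544 nm, em 590 nm). Inhibition was scored against the untreated control, with >90% inhibition counted as active in the initial screen.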

[2] = system: Mycobacterium tuberculosis; experiment: Antitubercular activity Mycobacterium tuberculosis H37Rv assessed as growth inhibition after 30 days by agar microdilution method; type: functional
Outline: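 M. tuberculosis H37Rv (ATCC 27294) grown on L-J medium, harvested in 0.85% saline with 0.05% Tween-80. Compounds, from a DMSO stock, were added as twofold dilutions to Middlebrook 7H10 agar with OADC in tubes. After 30 days of incubation, tubes were compared with untreated H37Rv control tubes. The lowest concentration giving complete inhibition of colonies was reported.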

Staphylococcus aureus = experiment: Antibacterial activity Staphylococcus aureus ATCC-25923 assessed as growth inhibition after 24 hrs by twofold serial dilution technique; type: functional; conditions: ATCC-25923, 24 h
Outline: (§1)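 Tube twofold serial dilution of compounds dissolved in DMSO, under aseptic conditions. Solvent, growth (negative) and drug (ampicillin) controls were run alongside. Tubes were incubated 24 h at 37 °C. MIC was taken as the lowest concentration giving apparent complete inhibition of growth. Strains were first screened by cup plate method.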

Bacillus spizizenii = experiment: Antibacterial activity Bacillus Bacillus subtilis ATCC 6633 assessed as growth inhibition after 24 hrs by twofold serial dilution technique; type: functional; conditions: ATCC 6633, 24 h; outline: as §1
Escherichia coli = experiment: Antibacterial activity Escherichia coli ATCC-25922 assessed as growth inhibition after 24 hrs by twofold serial dilution technique; type: functional; conditions: ATCC-25922, 24 h; outline: as §1
Pseudomonas aeruginosa = experiment: Antibacterial activity Pseudomonas aeruginosa ATCC-27853 assessed as growth inhibition after 24 hrs by twofold serial dilution technique; type: functional; conditions: ATCC-27853, 24 h; outline: as §1
[3] = Cytotoxicity against african green monkey Vero cells after 72 hrs by MTT assay; type: cell-based; conditions: chlorocebus sabaeus
Outline: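 After media removal and a PBS wash, dilutions were added with DMSO control, then incubated 72 h at 37 °C, 5% CO2. Cells were washed, given MTT for 3 h in the dark, and solubilized in DMSO 1–2 h. CC50 was extrapolated from plotted % inhibition (100 − % viability) against concentration.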

[4] = Cytotoxicity against human HepG2 cells after 72 hrs by MTT assay; type: cell-based

S=c1n(CN2CCCCC2)nc(Cc2ccccc2Nc2c(Cl)cccc2Cl)n1/N=C/c1ccncc1
-logMIC [1]: 4.903
MIC [1]: 12.5 µM (≈ 6.91 µg/mL)
MIC [2]: 12.5 µM (≈ 6.91 µg/mL)
MIC (Staphylococcus aureus): 12.5 µM (≈ 6.91 µg/mL)
MIC (Bacillus spizizenii): 25 µM (≈ 13.8 µg/mL)
MIC (Escherichia coli): 25 µM (≈ 13.8 µg/mL)
MIC (Pseudomonas aeruginosa): 25 µM (≈ 13.8 µg/mL)

COc1ccc(/C=N/n2c(Cc3ccccc3Nc3c(Cl)cccc3Cl)nn3c(=O)c4ccccc4nc23)cc1
-logMIC [1]: 4.602
MIC [1]: 25 µM (≈ 14.2 µg/mL)
MIC (Staphylococcus aureus): 100 µM (≈ 56.9 µg/mL)
MIC (Bacillus spizizenii): 25 µM (≈ 14.2 µg/mL)
MIC (Escherichia coli): 100 µM (≈ 56.9 µg/mL)
MIC (Pseudomonas aeruginosa): 100 µM (≈ 56.9 µg/mL)

O=c1c2ccccc2nc2n(/N=C/c3ccccc3)c(Cc3ccccc3Nc3c(Cl)cccc3Cl)nn12
-logMIC [1]: 4.903
MIC [1]: 12.5 µM (≈ 6.74 µg/mL)
MIC [2]: 12.5 µM (≈ 6.74 µg/mL)
MIC (Staphylococcus aureus): 12.5 µM (≈ 6.74 µg/mL)
MIC (Bacillus spizizenii): 12.5 µM (≈ 6.74 µg/mL)
MIC (Escherichia coli): 12.5 µM (≈ 6.74 µg/mL)
MIC (Pseudomonas aeruginosa): 12.5 µM (≈ 6.74 µg/mL)

COc1ccc(/C=N/n2c(Cc3ccccc3Nc3c(Cl)cccc3Cl)nn(CN3CCOCC3)c2=S)cc1OC
-logMIC [1]: 5.204
MIC [1]: 6.25 µM (≈ 3.83 µg/mL)
MIC [2]: 6.25 µM (≈ 3.83 µg/mL)
MIC (Staphylococcus aureus): 12.5 µM (≈ 7.67 µg/mL)
MIC (Bacillus spizizenii): 12.5 µM (≈ 7.67 µg/mL)
MIC (Escherichia coli): 6.25 µM (≈ 3.83 µg/mL)
MIC (Pseudomonas aeruginosa): 12.5 µM (≈ 7.67 µg/mL)
CC50 at 72 h [3]: > 300 µM
CC50 at 72 h [4]: 282 µM

O=C1CSC(c2ccco2)N1n1c(Cc2ccccc2Nc2c(Cl)cccc2Cl)n[nH]c1=S (centres undefined)
-logMIC [1]: 4.602
MIC [1]: 25 µM (≈ 13 µg/mL)
MIC (Staphylococcus aureus): 12.5 µM (≈ 6.48 µg/mL)
MIC (Bacillus spizizenii): 12.5 µM (≈ 6.48 µg/mL)
MIC (Escherichia coli): 12.5 µM (≈ 6.48 µg/mL)
MIC (Pseudomonas aeruginosa): 12.5 µM (≈ 6.48 µg/mL)

O=c1c2ccccc2nc2n(/N=C/c3cccs3)c(Cc3ccccc3Nc3c(Cl)cccc3Cl)nn12
-logMIC [1]: 4.903
MIC [1]: 12.5 µM (≈ 6.82 µg/mL)
MIC [2]: 12.5 µM (≈ 6.82 µg/mL)
MIC (Staphylococcus aureus): 12.5 µM (≈ 6.82 µg/mL)
MIC (Bacillus spizizenii): 12.5 µM (≈ 6.82 µg/mL)
MIC (Escherichia coli): 12.5 µM (≈ 6.82 µg/mL)
MIC (Pseudomonas aeruginosa): 12.5 µM (≈ 6.82 µg/mL)

S=c1n(CN2CCCCC2)nc(Cc2ccccc2Nc2c(Cl)cccc2Cl)n1/N=C/c1ccco1
-logMIC [1]: 5.204
MIC [1]: 6.25 µM (≈ 3.38 µg/mL)
MIC [2]: 6.25 µM (≈ 3.38 µg/mL)
MIC (Staphylococcus aureus): 25 µM (≈ 13.5 µg/mL)
MIC (Bacillus spizizenii): 25 µM (≈ 13.5 µg/mL)
MIC (Escherichia coli): 12.5 µM (≈ 6.77 µg/mL)
MIC (Pseudomonas aeruginosa): 25 µM (≈ 13.5 µg/mL)
CC50 at 72 h [3]: > 300 µM
CC50 at 72 h [4]: 262 µM

COc1ccc(C2SCC(=O)N2n2c(Cc3ccccc3Nc3c(Cl)cccc3Cl)n[nH]c2=S)cc1OC (centres undefined)
-logMIC [1]: 4.301
MIC [1]: 50 µM (≈ 29.4 µg/mL)
MIC (Staphylococcus aureus): 100 µM (≈ 58.9 µg/mL)
MIC (Bacillus spizizenii): 100 µM (≈ 58.9 µg/mL)
MIC (Escherichia coli): 100 µM (≈ 58.9 µg/mL)
MIC (Pseudomonas aeruginosa): 100 µM (≈ 58.9 µg/mL)

O=c1c2ccccc2nc2n(/N=C/c3ccncc3)c(Cc3ccccc3Nc3c(Cl)cccc3Cl)nn12
-logMIC [1]: 4.602
MIC [1]: 25 µM (≈ 13.5 µg/mL)
MIC (Staphylococcus aureus): 100 µM (≈ 54 µg/mL)
MIC (Bacillus spizizenii): 100 µM (≈ 54 µg/mL)
MIC (Escherichia coli): 25 µM (≈ 13.5 µg/mL)
MIC (Pseudomonas aeruginosa): 100 µM (≈ 54 µg/mL)

O=C1CSC(c2ccncc2)N1n1c(Cc2ccccc2Nc2c(Cl)cccc2Cl)n[nH]c1=S (centres undefined)
-logMIC [1]: 4.903
MIC [1]: 12.5 µM (≈ 6.62 µg/mL)
MIC [2]: 6.25 µM (≈ 3.31 µg/mL)
MIC (Staphylococcus aureus): 25 µM (≈ 13.2 µg/mL)
MIC (Bacillus spizizenii): 12.5 µM (≈ 6.62 µg/mL)
MIC (Escherichia coli): 50 µM (≈ 26.5 µg/mL)
MIC (Pseudomonas aeruginosa): 50 µM (≈ 26.5 µg/mL)

O=c1c2ccccc2nc2n(/N=C/c3ccco3)c(Cc3ccccc3Nc3c(Cl)cccc3Cl)nn12
-logMIC [1]: 4.602
MIC [1]: 25 µM (≈ 13.2 µg/mL)
MIC (Staphylococcus aureus): 12.5 µM (≈ 6.62 µg/mL)
MIC (Bacillus spizizenii): 12.5 µM (≈ 6.62 µg/mL)
MIC (Escherichia coli): 12.5 µM (≈ 6.62 µg/mL)
MIC (Pseudomonas aeruginosa): 12.5 µM (≈ 6.62 µg/mL)

CC1(C)S[C@@H]2[C@H](NC(=O)[C@H](N)c3ccccc3)C(=O)N2[C@H]1C(=O)O [AMPICILLIN]
MIC (Staphylococcus aureus): 6.25 µM (≈ 2.18 µg/mL)
MIC (Bacillus spizizenii): 6.25 µM (≈ 2.18 µg/mL)
MIC (Escherichia coli): < 6.25 µM
MIC (Pseudomonas aeruginosa): < 6.25 µM

S=c1n(CN2CCOCC2)nc(Cc2ccccc2Nc2c(Cl)cccc2Cl)n1/N=C/c1ccco1
-logMIC [1]: 5.505
MIC [1]: 3.12 µM (≈ 1.7 µg/mL)
MIC [2]: 3.12 µM (≈ 1.7 µg/mL)
MIC (Staphylococcus aureus): 12.5 µM (≈ 6.79 µg/mL)
MIC (Bacillus spizizenii): 12.5 µM (≈ 6.79 µg/mL)
MIC (Escherichia coli): 12.5 µM (≈ 6.79 µg/mL)
MIC (Pseudomonas aeruginosa): 25 µM (≈ 13.6 µg/mL)
CC50 at 72 h [3]: > 300 µM
CC50 at 72 h [4]: > 300 µM
